Experiments:
[1] = molecular target: T1, Nuclear receptor subfamily 1 group I member 2 (Homo sapiens, UniProt O75469); assay: Agonist activity at human pregnane X receptor expressed in HGPXR reporter cells; assay type: functional, cell-based
T1 sequence (O75469 whole entry): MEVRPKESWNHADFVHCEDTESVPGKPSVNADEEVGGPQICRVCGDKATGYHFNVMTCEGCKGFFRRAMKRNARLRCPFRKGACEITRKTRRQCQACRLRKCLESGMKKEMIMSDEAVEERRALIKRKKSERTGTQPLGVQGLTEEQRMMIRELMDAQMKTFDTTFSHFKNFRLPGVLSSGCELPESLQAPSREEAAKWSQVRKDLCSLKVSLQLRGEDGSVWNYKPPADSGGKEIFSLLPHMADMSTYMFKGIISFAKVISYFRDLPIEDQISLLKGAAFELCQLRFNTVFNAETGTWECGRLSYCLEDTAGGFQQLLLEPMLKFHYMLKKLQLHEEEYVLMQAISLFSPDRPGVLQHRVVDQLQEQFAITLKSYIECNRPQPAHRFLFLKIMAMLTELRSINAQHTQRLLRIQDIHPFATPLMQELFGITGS

Hepatocyte [2] = assay: Induction of CYP3A4 mRNA expression in human hepatocyte FT268 at 1 uM after 24 hrs by RT-PCR relative to control; assay type: functional
Outline: (§1)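 Primary adult human hepatocytes from lobectomy segments, plated on collagen in Williams' E/Ham's F-12 (1:1) defined medium; 24 h exposure begun 48 h after plating, vehicle DMSO 0.1%. Total RNA extracted with TRIzol, cDNA from 1 µg using random hexamers (42 °C, 60 min). Target mRNA quantified by real-time PCR in duplicates, comparative Ct method. Result given as fold induction over DMSO-treated cells ± standard error.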

Hepatocyte [3] = assay: Induction of […] mRNA expression in human hepatocyte FT268 at 1 uM after 24 hrs by RT-PCR relative to control; assay type: functional; outline: as §1
Hepatocyte [4] = assay: Induction of CYP3A4 mRNA expression in human hepatocyte FT269 at 1 uM after 24 hrs by RT-PCR relative to control; assay type: functional; outline: as §1
Hepatocyte [5] = assay: Induction of […] mRNA expression in human hepatocyte FT269 at 1 uM after 24 hrs by RT-PCR relative to control; assay type: functional; outline: as §1
Hepatocyte [6] = assay: Induction of CYP3A4 mRNA expression in human hepatocyte FT271 at 1 uM after 24 hrs by RT-PCR relative to control; assay type: functional; outline: as §1
Hepatocyte [7] = assay: Induction of […] mRNA expression in human hepatocyte FT271 at 1 uM after 24 hrs by RT-PCR relative to control; assay type: functional; outline: as §1
Hepatocyte [8] = assay: Induction of CYP3A4 mRNA expression in human hepatocyte FT272 at 1 uM after 24 hrs by RT-PCR relative to control; assay type: functional; outline: as §1
Hepatocyte [9] = assay: Induction of […] mRNA expression in human hepatocyte FT272 at 1 uM after 24 hrs by RT-PCR relative to control; assay type: functional; outline: as §1
[10] = molecular target: T1, Nuclear receptor subfamily 1 group I member 2; assay: Protection of human pregnane X receptor against proteolytic digestion in presence of trypsin

| EC50 [1] | Compound | other results |
| --- | --- | --- |
| 20 nM | O=S(=O)(Nc1ccc2c(c1)ncn2Cc1ccccc1)c1cccc2ccccc12 | – |
| 271 nM | O=[N+]([O-])c1ccccc1S(=O)(=O)Nc1ccc2c(c1)ncn2Cc1ccccc1 | – |
| 336 nM | O=[N+]([O-])c1ccc(S(=O)(=O)Nc2ccc3c(c2)ncn3Cc2ccccc2)cc1 | – |
| 376 nM | O=S(=O)(Cc1ccccc1Cl)Nc1ccc2ncn(Cc3ccccc3)c2c1 | – |
| 1480 nM | O=C(Nc1ccc2c(c1)ncn2Cc1ccccc1)Nc1ccccc1Cl | – |
| 385 nM | O=S(=O)(Nc1ccc2c(c1)ncn2-c1ccc2ccccc2c1)c1ccccc1Cl | – |
| 0.7 nM | Cc1c(C)c(C)c(S(=O)(=O)Nc2ccc3c(c2)ncn3Cc2ccccc2)c(C)c1C | EC50 [10]: 8.04 nM; Ratio (Hepatocyte [4]): 29.02; Ratio (Hepatocyte [5]): 14.89; Ratio (Hepatocyte [6]): 14.91; Ratio (Hepatocyte [7]): 4.86; Ratio (Hepatocyte [8]): 32.59; Ratio (Hepatocyte [9]): 11.41 |
| 217 nM | O=C(Cc1cccc2ccccc12)Nc1ccc2c(c1)ncn2Cc1ccccc1 | – |
| > 5000 nM | O=C(Cc1ccc2ccccc2c1)Nc1ccc2c(c1)ncn2Cc1ccccc1 | – |
| 20 nM | O=S(=O)(Nc1ccc2c(c1)ncn2Cc1ccccc1)c1ccccc1Br | – |
| 55 nM | Cc1c(C)c(C)c(S(=O)(=O)Nc2ccc3c(c2)ncn3-c2ccc3ccccc3c2)c(C)c1C | – |
| 176 nM | O=S(=O)(Cc1ccccc1Cl)Nc1ccc2c(c1)ncn2Cc1ccccc1 | – |
| 51 nM | O=S(=O)(Nc1ccc2c(c1)ncn2Cc1ccccc1)c1ccc2ccccc2c1 | – |
| 101 nM | O=S(=O)(Nc1ccc2c(c1)ncn2Cc1ccccc1)c1ccccc1F | – |
| 52 nM | CCCc1ccc(S(=O)(=O)Nc2ccc3c(c2)ncn3Cc2ccccc2)cc1 | – |
| 45 nM | Cc1ccccc1S(=O)(=O)Nc1ccc2c(c1)ncn2Cc1ccccc1 | – |

Continued, compound first:

| Compound | EC50 [1] | other results |
| --- | --- | --- |
| O=[N+]([O-])c1ccccc1CS(=O)(=O)Nc1ccc2c(c1)ncn2Cc1ccccc1 | 428 nM | – |
| O=S(=O)(Nc1ccc2ncn(Cc3ccccc3)c2c1)c1ccccc1Cl | 340 nM | – |
| CCOP(=O)(OCC)C(=Cc1cc(C(C)(C)C)c(O)c(C(C)(C)C)c1)P(=O)(OCC)OCC | – | Ratio (Hepatocyte [2]): 4.02; Ratio (Hepatocyte [3]): 3.26; Ratio (Hepatocyte [4]): 10.9; Ratio (Hepatocyte [5]): 3.74; Ratio (Hepatocyte [6]): 11.84; Ratio (Hepatocyte [7]): 2; Ratio (Hepatocyte [8]): 24.01; Ratio (Hepatocyte [9]): 3.91 |
| O=C(Nc1ccc2c(c1)ncn2Cc1ccccc1)Nc1ccccc1[N+](=O)[O-] | > 5000 nM | – |
| O=S(=O)(Nc1ccc2c(c1)ncn2Cc1ccccc1)c1ccc(-c2ccccc2)cc1 | 388 nM | – |
| CC(C)(C)c1ccc(S(=O)(=O)Nc2ccc3c(c2)ncn3Cc2ccccc2)cc1 | 42 nM | – |
| Cc1cc(C)cc(S(=O)(=O)Nc2ccc3c(c2)ncn3Cc2ccccc2)c1 | 33 nM | – |
| Cc1cc(C)c(S(=O)(=O)Nc2ccc3c(c2)ncn3Cc2ccccc2)c(C)c1 | 1.5 nM | EC50 [10]: 8.05 nM; Ratio (Hepatocyte [6]): 15.58; Ratio (Hepatocyte [7]): 1.89; Ratio (Hepatocyte [8]): 31.68; Ratio (Hepatocyte [9]): 7.55 |
| O=C(Cc1ccccc1Cl)Nc1ccc2c(c1)ncn2Cc1ccccc1 | 515 nM | – |
| CCCCCCn1cnc2cc(NS(=O)(=O)c3ccccc3Cl)ccc21 | 55 nM | – |
| CCCCCCn1cnc2cc(NS(=O)(=O)c3c(C)c(C)c(C)c(C)c3C)ccc21 | 13 nM | – |
| O=S(=O)(Nc1ccc2c(c1)ncn2Cc1ccccc1)c1ccccc1Cl | 23 nM | EC50 [10]: 157 nM; Ratio (Hepatocyte [2]): 7.23; Ratio (Hepatocyte [3]): 3.02; Ratio (Hepatocyte [4]): 17.04; Ratio (Hepatocyte [5]): 10.46; Ratio (Hepatocyte [6]): 9.97; Ratio (Hepatocyte [7]): 3.05; Ratio (Hepatocyte [8]): 36.06; Ratio (Hepatocyte [9]): 11.83 |
| O=S(=O)(Cc1ccccc1Cl)Nc1ccc2c(ccn2Cc2ccccc2)c1 | 197 nM | – |
| O=C(Nc1ccc2c(c1)ncn2Cc1ccccc1)Nc1cccc2ccccc12 | > 5000 nM | – |
| CC(c1ccccc1)n1cnc2cc(NS(=O)(=O)Cc3ccccc3Cl)ccc21 (racemic) | 49 nM | EC50 [10]: 809 nM |
